# Assay results reported in PubChem BioAssay AID1483 (NMMLSC, 2009).
# The other results are listed elsewhere or left out. Unmarked numbers belong to inactive results.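 The calls were made as follows: active = fluorescence beyond the plate control mean plus 3 SD, with a fluorescence-to-maximum score over 2 (cut at about 25 in these data); inactive = the rest.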
# Assay: compound autofluorescence in ABCB1-expressing CCRF-Adr cells, confirmation, artefact control for ABC transporter inhibitor project, cell-based, 488/530 nm, flow cytometry (AID 1483)
# Settings: compound autofluorescence 488/530 nm, at 6.6 µM, hits give high values
# Outline: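 Probe or stimulus: JC-1 substrate omitted | Assay system: Drug-resistant CCRF-Adr cells | Compound dosing: One dose, 6.6 µM | Measure: Compound-treated cell MFI minus DMSO-treated cell MFI | Control set: DMSO-treated cell wells as background reference | Times: Compound with cells 10 min end-over-end rotation, 25 °C, immediate read | Signal: Flow cytometric MFI, 530 ± 20 nm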
smiles,measurement,value
COC(=O)COc1cc(C)cc2oc(=O)c3c(c12)CCCC3,fluorescence,2.91
